A selection: hits, their analogues and other compounds. The true share with any hit is near 1.8%.
Thrombin inh: human alpha-thrombin inhibitors, primary screen, counter-screen for coagulation protease inhibitor project, biochemical, 1536-well, fluorogenic AMC substrate. AID 1046, 2008. Prothrombin (Homo sapiens), P00734. Boc-VPR-AMC fluorogenic substrate cleavage. hit rate 0.26% among 220,000. inhibition, % at 5 µM;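 active = inhibition at or above 40%; inactive = inhibition below 40%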;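 note: 0% = enzyme with no compound and 100% = wells without enzyme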
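Material: human alpha-thrombin protein. Incubation: reaction at ambient temperature. Technique: fluorescence of released AMC, ex 355 nm, em 460 nm. Control set: no-compound enzyme wells and no-enzyme blanks. Also added: Boc-VPR-AMC substrate, 15 µM final. Buffer or medium: pH 7.5 Tris (50 mM) with NaCl 150 mM, Tween 20 0.05%.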
KLK5 inh: human KLK5 protease inhibitors, primary screen, biochemical, 1536-well | hit rate 0.59% among 210,000 | AID 873, 2007 | recombinant hK5, fluorogenic AMC substrate cleavage | inhibition, % at 5 µM;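 active = inhibition of 40% or more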;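 note: 0% = enzyme controls without compound and 100% = no-enzyme blanks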
Wee1 degr inh: Wee1 degradation inhibitors, primary screen, cell-based, HeLa, Wee1K328M-luciferase, luminescence. HeLa Luc-Wee1K328M stability; 100% = proteasome inhibitor MG132 effect. reporter increase, % at 5 µM. hit rate 1.2% among 220,000. AID 1321, 2008;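 active = activation above the mean of all tested compounds plus 3 SD, set per screening run, cut at about 8.8% in these data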;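 note: cells exposed to compound for 20 h before luminescence read; 0% = DMSO alone and 100% = MG132 at 30 µM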
FXIa inh 1536: human FXIa protease inhibitors, primary screen, biochemical, 1536-well; Coagulation factor XI (Homo sapiens), P03951; purified FXIa, Boc-Glu-Ala-Arg-AMC fluorogenic substrate; inhibition, % at 5 µM; hit rate 0.14% among 220,000; AID 798, 2007;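 active = inhibition of at least 40%; inactive = inhibition below 40%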;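 note: fluorescence of freed AMC excited at 355 nm; 0% = enzyme without compound and 100% = no enzyme blank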
FXIIa inh: human FXIIa protease inhibitors, primary screen, biochemical, 1536-well; AID 800, 2007; inhibition, % at 5 µM; purified FXIIa, Boc-QGR-AMC fluorogenic substrate, 2 h; hit rate 0.3% among 220,000; in the data active = inhibition above about 40%;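 note: 0% = enzyme with no compound and 100% = blank without enzyme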
Target sequence (P00748 20-372 limits assumed): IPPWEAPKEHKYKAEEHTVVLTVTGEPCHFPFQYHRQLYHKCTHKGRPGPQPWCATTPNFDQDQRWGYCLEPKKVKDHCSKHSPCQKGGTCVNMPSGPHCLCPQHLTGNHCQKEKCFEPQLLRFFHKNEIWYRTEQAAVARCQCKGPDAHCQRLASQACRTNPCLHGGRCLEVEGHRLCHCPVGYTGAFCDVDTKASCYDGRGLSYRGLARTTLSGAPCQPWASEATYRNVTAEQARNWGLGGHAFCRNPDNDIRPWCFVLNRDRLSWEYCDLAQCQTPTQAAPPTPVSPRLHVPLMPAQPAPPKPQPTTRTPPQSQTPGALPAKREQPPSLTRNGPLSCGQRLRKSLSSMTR
Target sequence (P00748 373-615 limits assumed): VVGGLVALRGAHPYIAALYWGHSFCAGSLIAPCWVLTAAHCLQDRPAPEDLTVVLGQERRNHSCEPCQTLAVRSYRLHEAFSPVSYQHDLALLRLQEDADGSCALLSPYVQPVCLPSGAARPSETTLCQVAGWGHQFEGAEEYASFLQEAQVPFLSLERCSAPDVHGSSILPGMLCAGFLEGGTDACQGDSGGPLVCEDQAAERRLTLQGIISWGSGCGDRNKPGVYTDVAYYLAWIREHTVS
Platelet DG rel: inhibitors of platelet dense granule secretion, primary screen, cell-based, MLPCN, human platelets; inhibition, %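 (compounds screened at 7.5 µM in platelet-rich plasma)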; hit rate 0.22% among 300,000; human platelet-rich plasma, SFLLRN dense granule ATP release, luminescence; AID 1663, 2009;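 active = mean replicate score, as percent of positive control, at or above 50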
Wee1 stab conf: Wee1 degradation inhibitors, confirmation, cell-based, HeLa, Wee1K328M-luciferase, luminescence, triplicate. shares compounds with Wee1 degr inh. HeLa Luc-Wee1K328M degradation; vehicle 0%, proteasome-blocked wells 100%. activation, % at 5 µM. hit rate 4% among 1,100. AID 1410, 2008; in the data active = activation above about 8.9%
An asterisk follows results filed as active; · = not tested or not shown.

SMILES | Thrombin inh | KLK5 inh | Wee1 degr inh | FXIa inh 1536 | FXIIa inh | Platelet DG rel | Wee1 stab conf
Cc1ccc(C2NC(=O)Cc3ccccc32)cc1 (stereo not drawn) | -4 | 12 | 14* | -12 | -2 | 6 | 1
CC1=CC(c2ccccc2)n2nnnc2N1 (stereo not drawn) | 0 | 2 | 12* | 1 | 4 | 4 | 4
COc1ccc(-c2nc(-c3ccc(O)cc3O)cs2)cc1OC | -6 | 8 | 13* | 2 | 11 | -1 | 1
COc1ccc(-c2nc(-c3ccc4c(c3)OCO4)[nH]c2-c2ccc(OC)cc2)cc1 | -9 | -19 | 13* | 11 | 8 | -3 | 0
S=C(NCc1ccco1)Nc1ccc(Oc2ccccc2)cc1 | -7 | · | 11* | -5 | -1 | 6 | -1
O=C(CCn1c(=O)oc2ccccc21)NCCC1=CCCCC1 | -2 | 2 | 17* | 0 | 2 | -4 | -1
Cc1ncc(CO)c(CNc2ccc(Oc3ccccc3)cc2)c1O | · | · | · | · | · | -1 | ·
COc1ccc(C2CC(C(F)(F)F)n3ncc(C(=O)Nc4cccc(O)c4)c3N2)cc1OC (stereo not drawn) | 22 | 24 | 13* | 12 | 23 | 4 | -3
COc1cc(CC(=O)OCn2nnc3ccccc3c2=O)cc(OC)c1OC | -5 | 1 | -1 | -1 | 4 | -6 | ·
CN(CC(=O)N1CCc2ccccc21)S(=O)(=O)c1cccs1 | 1 | 2 | 14* | 2 | 7 | 1 | 4
CNCC(O)COc1cccc(OC)c1 (stereo not drawn) | 7 | -4 | 11* | -7 | 4 | 6 | -2
CN(C)C(=O)c1nc2ccccc2s1 | -4 | -16 | 2 | 6 | 9 | -8 | ·
COc1ccc(Nc2oc(-c3ccc(OC)cc3)nc2C#N)cc1 | 0 | 0 | 11* | 1 | 10 | 0 | 9.6*
CCOC(=S)SCC(=O)Nc1ncc(C)s1 | 1 | -2 | 4 | 11 | 14 | -6 | ·
COc1ccc(-n2nc([N+](=O)[O-])c(=NCCc3ccc(C)cc3)n2O)cc1 | -2 | 10 | 25* | 1 | 12 | 7 | 4
c1ccc(-n2cnnc2SCc2cn3ccccc3n2)cc1 | -2 | -23 | 0 | -11 | 7 | 4 | ·
CCCCc1ccc(S(=O)(=O)NCCCN2CCCC2=O)cc1 | · | · | · | · | · | 8 | ·
O=C(NC1CC1)c1cc(=O)c2ccccc2o1 | -3 | -19 | -1 | -3 | 13 | -8 | ·
O=C(CNC(=O)c1cccc(F)c1)OCC(=O)N1CCCCC1 | -14 | 2 | 15* | 6 | 6 | 0 | 0
C=CCNC(=O)/C=C/c1c(F)cccc1Cl | -5 | -6 | 13* | 2 | 3 | 22 | 0
COc1ccc(S(=O)(=O)NCC2CCCN(C(=O)CSC)C2)cc1 (stereo not drawn) | · | · | · | · | · | -1 | ·
Cc1ccc(NC(=S)N(Cc2ccc(Br)cc2)Cc2ccc(C(=O)O)cc2)cc1C | -5 | -6 | 1 | 3 | 14 | -3 | ·
C=CCNC(=O)NC(=O)COC(=O)/C=C/c1cccc([N+](=O)[O-])c1 | -5 | 5 | 0 | 0 | 8 | 3 | ·
CCOc1ccc(/C=C2\C(=O)c3ccccc3OC2c2ccccc2)cc1 (stereo not drawn) | 4 | -3 | 4 | 1 | 8 | 1 | ·
COc1ccc(C(=S)N2CCCC2)cc1Br | · | · | · | · | · | -20 | ·
O=C(Cc1cccs1)NCCSc1c(-c2ccc(Cl)cc2)[nH]c2ccccc12 | 2 | -14 | 13* | 17 | 18 | -15 | 2
Cc1nn(C)c(C)c1NC(=S)Nc1ccc(S(=O)(=O)Nc2ncccn2)cc1 | · | · | · | · | · | 0 | ·
COc1ccccc1CNC(=O)[C@H](C)NC(=O)C1CCN(C(=O)[C@@H](N)CCSC)CC1 | · | · | · | · | · | 1 | ·

Screening data from PubChem.
